The source made the active and inactive calls. The calls are words filed in the database; no cut-off is given here.
Experiments:
[1] = species: Rattus norvegicus; assay: Anti-dynamic allodynic effect in Sprague-Dawley rat CCI model assessed as latency to paw withdrawal after 2.5 hr; assay type: functional
Outline: (§1)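 Rats with sciatic nerve chronic constriction injury (pentobarbital 65 mg/kg i.p. anaesthesia), baseline and day 9 testing, then drug per randomization table. After 10 min acclimatization, affected plantar surface stroked mildly with a cotton-bud; paw lift recorded. n = 4; retested 0.5-2.5 h post-dose.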

[2] = tested on: Rattus norvegicus; assay: Antihyperalgesic effects in Sprague-Dawley rat CCI model assessed as duration of paw withdrawal at 100 mg/kg, ip after 1 hr; assay type: functional; conditions: route intraperitoneal
[3] = tested on: Rattus norvegicus; assay: Anti-dynamic allodynia effect in Sprague-Dawley rat SNL model assessed as latency to paw withdrawal 100 mg/kg, ip after 2.5 hrs; assay type: functional; conditions: route intraperitoneal
Outline: (§2)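 Left L5 spinal nerve ligation rats, tested preoperatively and 9 days postoperatively, then given 100 mg/kg i.p. (vehicle 30% v/v PEG 400 in water). After 10 min acclimatization, plantar surface of affected paw stroked mildly with a cotton-bud; paw lift response recorded. n = 4; retested 0.5-2.5 h post-dose.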

[4] = tested on: Mus musculus; assay: Anticonvulsant activity in Swiss Albino mouse at 100 mg/kg, ip after 4 hrs by scPIC test; assay type: functional, organism-based; set-up: dose 100 mg/kg
Outline: (§3)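 Mice (Swiss, 20-25 g) given i.p. doses of 30, 100 and 300 mg/kg under ADD program protocols, three per group, examined at 0.5 and 4 h in MES, scPTZ, scSTY or scPIC seizure tests. Value is the minimum dose protecting half or more of the mice.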

[5] = tested on: Rattus norvegicus; assay: Effect on spontaneous pain in Sprague-Dawley rat SNL model assessed as duration of paw withdrawal at 100 mg/kg, ip after 0.5 hr; assay type: functional; conditions: route intraperitoneal
Outline: (§4)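 Rats underwent left L5 spinal nerve ligation (Kim and Chung) under i.p. pentobarbital (65 mg/kg). Spontaneous pain is recorded for 5 min after 10 min acclimatization, as cumulative duration the ipsilateral paw is lifted, excluding locomotor lifts. Dosing is 100 mg/kg i.p. in 30% v/v PEG 400/water, with testing at 0.5–2.5 h. Four rats, mean ± SEM versus predrug, one-way ANOVA with Bonferroni.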

[6] = tested on: Mus musculus; assay: Anticonvulsant activity in Swiss Albino mouse at 100 mg/kg, ip after 0.5 hr by scPIC test; assay type: functional, organism-based; set-up: dose 100 mg/kg; outline: as §3
[7] = species: Rattus norvegicus; assay: Anti-dynamic allodynic effect in Sprague-Dawley rat CCI model assessed as latency to paw withdrawal after 1 hr; assay type: functional; outline: as §1
[8] = tested on: Rattus norvegicus; assay: Effect on spontaneous pain in Sprague-Dawley rat SNL model assessed as duration of paw withdrawal at 100 mg/kg, ip after 1.5 hrs; assay type: functional; conditions: route intraperitoneal; outline: as §4
[9] = tested on: Rattus norvegicus; assay: Antihyperalgesic effects in Sprague-Dawley rat CCI model assessed as duration of paw withdrawal at 100 mg/kg, ip after 0.5 hr; assay type: functional; conditions: route intraperitoneal
[10] = tested on: Rattus norvegicus; assay: Effect on spontaneous pain in Sprague-Dawley rat SNL model assessed as duration of paw withdrawal at 100 mg/kg, ip after 2 hrs; assay type: functional; conditions: route intraperitoneal; outline: as §4
[11] = tested on: Mus musculus; assay: Anticonvulsant activity in Swiss Albino mouse at 300 mg/kg, ip after 0.5 hr by MES test; assay type: functional, organism-based; set-up: dose 300 mg/kg; outline: as §3
[12] = tested on: Rattus norvegicus; assay: Antihyperalgesic effects in Sprague-Dawley rat SNL model assessed as duration of paw withdrawal at 100 mg/kg, ip after 2.5 hrs, ip; assay type: functional; conditions: route intraperitoneal
Outline: (§5)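 L5 SNL rats (n = 4), dosed 100 mg/kg i.p. (vehicle 30% v/v PEG 400 in water). Pin-prick to midplantar ipsilateral left hindpaw; withdrawal duration, mean of three responses; ≥2 s defined abnormal. Mean ± SEM; one-way ANOVA with Bonferroni versus predrug.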

[13] = tested on: Mus musculus; assay: Anticonvulsant activity in Swiss Albino mouse at 300 mg/kg, ip after 0.5 hr by scSTY test; assay type: functional, organism-based; set-up: dose 300 mg/kg; outline: as §3
[14] = tested on: Mus musculus; assay: Neurotoxicity in Swiss Albino mouse at 300 mg/kg, ip after 4 hrs by rotarod test; assay type: functional, organism-based; set-up: dose 300 mg/kg
Outline: (§6)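 Swiss mice (20-25 g) are trained on an accelerating rotorod (10 rpm, 3.2 cm rod), then injected i.p. at 30, 100 or 300 mg/kg, with three per group. Neurotoxicity means failure to keep equilibrium for at least 1 min in each of three trials, checked at 0.5 and 4 h. The value reported is the minimum dose affecting half or more of the mice.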

[15] = tested on: Mus musculus; assay: Neurotoxicity in Swiss Albino mouse at 300 mg/kg, ip after 0.5 hr by rotarod test; assay type: functional, organism-based; set-up: dose 300 mg/kg; outline: as §6
[16] = tested on: Rattus norvegicus; assay: Effect on spontaneous pain in Sprague-Dawley rat SNL model assessed as duration of paw withdrawal at 100 mg/kg, ip after 2.5 hrs; assay type: functional; conditions: route intraperitoneal; outline: as §4
[17] = tested on: Mus musculus; assay: Analgesic activity in Swiss Albino mouse assessed as number of acetic acid-induced writhing per 30 min after 100 mg/kg, ip; assay type: functional; conditions: route intraperitoneal
Outline: (§7)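 Mice in groups of six dosed i.p. at 100 mg/kg, controls receiving 30% v/v PEG 400 in water. Writhing induced by i.p. 0.1 mL of 3% v/v acetic acid 1 h after drug. Writhes (abdominal stretch with at least one hind limb extended) counted over 30 min; % inhibition calculated. Mean ± SEM, Student's t test.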

[18] = species: Rattus norvegicus; assay: Anti-dynamic allodynic effect in Sprague-Dawley rat CCI model assessed as latency to paw withdrawal after 1.5 hr; assay type: functional; outline: as §1
[19] = tested on: Rattus norvegicus; assay: Anti-dynamic allodynia effect in Sprague-Dawley rat SNL model assessed as latency to paw withdrawal 100 mg/kg, ip after 2 hrs; assay type: functional; conditions: route intraperitoneal; outline: as §2
[20] = tested on: Rattus norvegicus; assay: Antihyperalgesic effects in Sprague-Dawley rat SNL model assessed as duration of paw withdrawal at 100 mg/kg, ip after 1.5 hrs, ip; assay type: functional; conditions: route intraperitoneal; outline: as §5
[21] = tested on: Rattus norvegicus; assay: Antihyperalgesic effects in Sprague-Dawley rat SNL model assessed as duration of paw withdrawal at 100 mg/kg, ip after 1 hr, ip; assay type: functional; conditions: route intraperitoneal; outline: as §5
[22] = tested on: Mus musculus; assay: Analgesic activity in Swiss Albino mouse assessed as inhibition of acetic acid-induced writhing responses at 100 mg/kg, ip; assay type: functional; conditions: route intraperitoneal; outline: as §7
[23] = tested on: Mus musculus; assay: Anticonvulsant activity in Swiss Albino mouse at 300 mg/kg, ip after 4 hrs by MES test; assay type: functional, organism-based; set-up: dose 300 mg/kg; outline: as §3
[24] = tested on: Mus musculus; assay: Anticonvulsant activity in Swiss Albino mouse at 300 mg/kg, ip after 0.5 hr by scPTZ test; assay type: functional, organism-based; set-up: dose 300 mg/kg; outline: as §3
[25] = tested on: Rattus norvegicus; assay: Anti-dynamic allodynia effect in Sprague-Dawley rat SNL model assessed as latency to paw withdrawal 100 mg/kg, ip after 1.5 hrs; assay type: functional; conditions: route intraperitoneal; outline: as §2
[26] = tested on: Mus musculus; assay: Anticonvulsant activity in Swiss Albino mouse at 300 mg/kg, ip after 4 hrs by scSTY test; assay type: functional, organism-based; set-up: dose 300 mg/kg; outline: as §3
[27] = tested on: Rattus norvegicus; assay: Anti-dynamic allodynia effect in Sprague-Dawley rat SNL model assessed as latency to paw withdrawal 100 mg/kg, ip after 0.5 hr; assay type: functional; conditions: route intraperitoneal; outline: as §2
[28] = tested on: Rattus norvegicus; assay: Antihyperalgesic effects in Sprague-Dawley rat CCI model assessed as duration of paw withdrawal at 100 mg/kg, ip after 2.5 hrs; assay type: functional; conditions: route intraperitoneal
[29] = tested on: Rattus norvegicus; assay: Antihyperalgesic effects in Sprague-Dawley rat SNL model assessed as duration of paw withdrawal at 100 mg/kg, ip after 2 hrs, ip; assay type: functional; conditions: route intraperitoneal; outline: as §5
[30] = species: Rattus norvegicus; assay: Anti-dynamic allodynic effect in Sprague-Dawley rat CCI model assessed as latency to paw withdrawal after 2 hr; assay type: functional; outline: as §1
[31] = tested on: Rattus norvegicus; assay: Antihyperalgesic effects in Sprague-Dawley rat CCI model assessed as duration of paw withdrawal at 100 mg/kg, ip after 1.5 hrs; assay type: functional; conditions: route intraperitoneal
[32] = tested on: Rattus norvegicus; assay: Antihyperalgesic effects in Sprague-Dawley rat CCI model assessed as duration of paw withdrawal at 100 mg/kg, ip after 2 hrs; assay type: functional; conditions: route intraperitoneal
[33] = tested on: Rattus norvegicus; assay: Anti-dynamic allodynia effect in Sprague-Dawley rat SNL model assessed as latency to paw withdrawal 100 mg/kg, ip after 1 hr; assay type: functional; conditions: route intraperitoneal; outline: as §2
[34] = tested on: Rattus norvegicus; assay: Antihyperalgesic effects in Sprague-Dawley rat SNL model assessed as duration of paw withdrawal at 100 mg/kg, ip after 0.5 hr, ip; assay type: functional; conditions: route intraperitoneal; outline: as §5
[35] = tested on: Rattus norvegicus; assay: Effect on spontaneous pain in Sprague-Dawley rat SNL model assessed as duration of paw withdrawal at 100 mg/kg, ip after 1 hr; assay type: functional; conditions: route intraperitoneal; outline: as §4
[36] = species: Rattus norvegicus; assay: Anti-dynamic allodynic effect in Sprague-Dawley rat CCI model assessed as latency to paw withdrawal after 0.5 hr; assay type: functional; outline: as §1

**Q.** Which Activity [1] does the source give for `O=C(O)CCCNC(=O)N/N=C/c1ccc(Cl)cc1` here?
**A.** 13 s

**Q.** And the Activity [2]?
**A.** 7.8 s

**Q.** What about the Activity [3] of the same molecule?
**A.** 0.35 s

**Q.** And the Activity [4]?
**A.** Active

**Q.** What about the Activity [5] of the same molecule?
**A.** 33.1 s

**Q.** What about the Activity [6] of the same molecule?
**A.** Active

**Q.** What about the Activity [7] of the same molecule?
**A.** 3.5 s

**Q.** And the Activity [8]?
**A.** 12.7 s

**Q.** And the Activity [9]?
**A.** 7.9 s

**Q.** And the Activity [10]?
**A.** 11.2 s

**Q.** What about the Activity [11] of the same molecule?
**A.** inactive

**Q.** And the Activity [12]?
**A.** 17.9 s

**Q.** What about the Activity [13] of the same molecule?
**A.** Active

**Q.** And the Activity [14]?
**A.** inactive

**Q.** What about the Activity [15] of the same molecule?
**A.** inactive

**Q.** What about the Activity [16] of the same molecule?
**A.** 15.9 s

**Q.** What about the Activity [17] of the same molecule?
**A.** 59.3

**Q.** And the Activity [18]?
**A.** 1.1 s

**Q.** What about the Activity [19] of the same molecule?
**A.** 0.8 s

**Q.** What about the Activity [20] of the same molecule?
**A.** 12.3 s

**Q.** And the Activity [21]?
**A.** 17.3 s

**Q.** What about the inhibition in vivo at 100 mg/kg [22] of the same molecule?
**A.** 68%

**Q.** What about the Activity [23] of the same molecule?
**A.** inactive

**Q.** And the Activity [24]?
**A.** inactive

**Q.** And the Activity [25]?
**A.** 11.3 s

**Q.** And the Activity [26]?
**A.** Active

**Q.** And the Activity [27]?
**A.** 4.5 s

**Q.** And the Activity [28]?
**A.** 7.2 s

**Q.** And the Activity [29]?
**A.** 5.6 s

**Q.** What about the Activity [30] of the same molecule?
**A.** 14.5 s

**Q.** And the Activity [31]?
**A.** 4.4 s

**Q.** What about the Activity [32] of the same molecule?
**A.** 4.2 s

**Q.** And the Activity [33]?
**A.** 4.2 s

**Q.** And the Activity [34]?
**A.** 24.6 s

**Q.** And the Activity [35]?
**A.** 14 s

**Q.** And the Activity [36]?
**A.** 14.9 s

— ChEMBL document CHEMBL1139875, “Discovery of 4-aminobutyric acid derivatives possessing anticonvulsant and antinociceptive activities: a hybrid pharmacophore approach” (2007)
